Laboratory results taken from paper PMC10829792 (Cell Reports Medicine, 2024).

Tests used:
[1] = system: DLBCL patient-derived xenograft (PDX) mice; assay: Tumor growth in DLBCL PDX mice; type: in vivo, mouse; conditions: γPNA2-NLS 5 mg/kg, romidepsin 1 mg/kg i.p., n = 5 per group
Outline: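 DLBCL PDX fragments were serially implanted, reharvested at ~1500 mm³, and grouped at 100–150 mm³. Dosing followed the U2932 xenograft regimen: romidepsin 1 mg/kg i.p. days 0 and 6; test compound 5 mg/kg days 1, 4, 7 and 10. Body weight and tumour volume were recorded daily. Endpoint was tumour volume 1800–2000 mm³.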

U2932 xenograft mice = assay: Tumor growth and survival study in U2932 xenograft mice; type: in vivo, mouse; conditions: romidepsin 1 mg/kg i.p. on days 0 and 6, n = 8
Outline: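 Mice bearing U2932 tumours of 100–150 mm³ were randomised. Romidepsin 1 mg/kg i.p. on days 0 and 6, and test compound 5 mg/kg on days 1, 4, 7 and 10, alone or combined. Vehicle group included.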

U2932 cells = assay: Cell viability, trypan blue assay; type: cell-based, human; conditions: U2932 cells treated with only romidepsin (10 nM) or γPNA2-NLS (8 μM)
DLBCL PDX tumors = assay: Histology and immunohistochemistry; type: in vivo, mouse; conditions: romidepsin study, n = 2 mice per group, n > 4 images
Outline: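 DLBCL PDX mice grouped at tumour volume 100–150 mm³. Romidepsin 1 mg/kg i.p. on days 0 and 6; test compound 5 mg/kg on days 1, 4, 7 and 10. Mice euthanized at 1800–2000 mm³.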

Raji cells = assay: Cell viability, trypan blue assay; type: cell-based, human; conditions: romidepsin with or without γPNA2-NLS, mean, n = 3
γH2AX in HeLa cells = assay: γH2AX foci assay, immunofluorescence; type: cell-based, human; conditions: 24 h, γPNA2-NLS 8 μM, bleomycin 50 and 150 μM
Outline: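 HeLa cells were seeded at 100,000/well and exposed for 24 h to test compound (8 μM) or bleomycin (50 and 150 μM). Nuclei were stained with NucBlue (25 min, 37°C). Cells were fixed in 4% PFA (10 min, RT), permeabilised with 0.1% Triton X in PBS, and stained with PE-conjugated anti-γH2AX (2 h, 37°C). Read-out was fluorescence microscopy.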

## C/C=C1\NC(=O)[C@H]2CSSCC/C=C/[C@H](CC(=O)N[C@H](C(C)C)C(=O)N2)OC(=O)[C@H](C(C)C)NC1=O [romidepsin]
[1]
  lower tumor volumes / decrease on day 35: 1.3 fold
U2932 xenograft mice
  reduction of tumor growth: 2 fold
U2932 cells
  viability, day 4, single treatments: 50 % viability
DLBCL PDX tumors
  caspase-3 activation, fold increase: ~5 fold
Raji cells
  reduction in viability, day 4: 58%

## bleomycin
γH2AX in HeLa cells
  γH2AX immunofluorescence staining: increased γH2AX-positive nuclei
